Results: ChEMBL document CHEMBL1146626, “The stability of pseudopeptides bearing sulfoximines as chiral backbone modifying element towards proteinase K” (Bioorg Med Chem Lett, 2003)
Residues, ends and D or L forms follow the SMILES beside them.

Legend:
[1] = Rate constant for the compound at a substrate concentration of 304 uM was determined; assay type: ADME
How it was run: (§1)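 Substrate incubated at 37 °C with Proteinase K in 30 mM Tris–HCl, 1 mM CaCl2, pH 8.0. Aliquots were taken at several times, snap-frozen in liquid nitrogen and held at -20 °C. Thawed samples went straight onto C-18 RP-HPLC, eluted with water then a gradient to 70% CH3CN. Substrate and cleavage products were tracked by UV at 210 nm against retention times.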

[2] = Relativity constant at a substrate concentration of 304 uM; assay type: ADME; how it was run: as §1
[3] = Half-life period at a substrate concentration of 304 uM was determined; assay type: ADME; how it was run: as §1
[4] = system: Proteinase K (Tritirachium album); experiment: Amount of proteinase K required to release folin positive amino acids at a substrate concentration of 304 uM
[5] = Relativity constant at a substrate concentration of 304 uM
[6] = Rate constant for the compound at a substrate concentration of 218 uM was determined; assay type: ADME; how it was run: as §1
[7] = Relativity constant at a substrate concentration of 218 uM; assay type: ADME; how it was run: as §1
[8] = Half-life period at a substrate concentration of 218 uM was determined; assay type: ADME; how it was run: as §1
[9] = Rate constant for the compound at a substrate concentration of 262 uM was determined; No cleavage; assay type: ADME; how it was run: as §1

Compound | K obs [1] [h⁻¹] | Krel [2] | half-life at 304 µM [3] [min] | Activity [4] [mAU ml-1] | Krel [5] | K obs [6] [h⁻¹] | Krel [7] | half-life at 218 µM [8] [min] | K obs [9]
N[C@H](Cc1ccccc1)C(=O)N=[S+]([O-])(CC(=O)N[C@H](Cc1ccccc1)C(=O)O)c1ccccc1 (some centres undefined) | 2.72 | 0.73 | 15.3 | 30 |  |  |  |  | 
N[C@@H](Cc1ccccc1)C(=O)N=[S+]([O-])(CC(=O)N[C@@H](Cc1ccccc1)C(=O)O)c1ccccc1 (some centres undefined) | 3.75 |  | 11.1 | 3 | 1 |  |  |  | 
N[C@@H](Cc1ccccc1)C(=O)N[C@@H](Cc1ccccc1)C(=O)N[C@@H](Cc1ccccc1)C(=O)O (H-Phe-Phe-Phe-OH) |  |  |  | 1.5 |  | 1.11 | 0.59 | 37.5 | 
N=[S+]([O-])(CC(=O)N[C@@H](Cc1ccccc1)C(=O)O)c1ccccc1 (some centres undefined) |  |  |  | 300 |  |  |  |  | No cleavage
